ChEMBL document CHEMBL2176939, “Rapid discovery of highly potent and selective inhibitors of histone deacetylase 8 using click chemistry to generate candidate libraries” (J Med Chem, 2012)
Activity calls are given as the source filed them. The rule behind the calls is not given here.

How the values were obtained:
Jurkat = test: Growth inhibition of human Jurkat cells incubated for 72 hrs by MTS assay; format: functional
Procedure, shortened: (§1)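 Cells plated at 2 × 10⁵ cells/well in culture medium and exposed to inhibitor for 72 h at 37 °C under 5% CO₂. MTS was then added for 2 h, with absorbance read at 490 nm against a 650 nm reference. Wells were also read at compound addition (T₀). % growth = 100[(T − T₀)/(C − T₀)], or […]. GI₅₀ is where % growth = 50.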

[1] = Growth inhibition of human PBMC PB-O cells incubated for 72 hrs by MTS assay; format: cell-based; procedure, shortened: as §1
HH = test: Growth inhibition of human HH cells incubated for 72 hrs by MTS assay; format: functional; procedure, shortened: as §1
[2] = Growth inhibition of human LAN1 cells incubated for 72 hrs by MTS assay; format: functional; settings: LAN1, 72 h; procedure, shortened: as §1
NB1 = test: Growth inhibition of human NB-1 cells incubated for 72 hrs by MTS assay; format: functional; settings: NB1, 72 h; procedure, shortened: as §1
MT4 = test: Growth inhibition of human MT4 cells incubated for 72 hrs by MTS assay; format: functional; settings: MT4, 72 h; procedure, shortened: as §1
MT2 = test: Growth inhibition of human MT2 cells incubated for 72 hrs by MTS assay; format: functional; settings: MT2, 72 h; procedure, shortened: as §1
[3] = Growth inhibition of human PBMC PB-N cells incubated for 72 hrs by MTS assay; format: cell-based; procedure, shortened: as §1
[4] = biological target: Histone deacetylase (Homo sapiens) (UniProt Q13547+O15379+Q9UBN7+Q92769+Q9UQL6+Q8WUI4+Q9BY41+Q96DB2+P56524+Q9UKV0+Q969S8); test: Inhibition of HDAC in human HeLa cells nuclear extracts at 3 uM by fluorometric assay; format: cell-free
Procedure, shortened: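 Total HDAC activity of HeLa nuclear extract was measured with a commercial fluorometric deacetylase kit, following the supplier's protocol. Compounds were screened at 3 μM, including crude click-reaction triazoles diluted without purification. Fluorescence was read at ex 360 / em 460 nm, and % inhibition was calculated relative to uninhibited control wells.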

Histone deacetylase 8 = biological target: T1, Histone deacetylase 8 (Homo sapiens, UniProt Q9BY41); test: Inhibition of HDAC8 by fluorometric assay
T1 sequence (Q9BY41 whole entry): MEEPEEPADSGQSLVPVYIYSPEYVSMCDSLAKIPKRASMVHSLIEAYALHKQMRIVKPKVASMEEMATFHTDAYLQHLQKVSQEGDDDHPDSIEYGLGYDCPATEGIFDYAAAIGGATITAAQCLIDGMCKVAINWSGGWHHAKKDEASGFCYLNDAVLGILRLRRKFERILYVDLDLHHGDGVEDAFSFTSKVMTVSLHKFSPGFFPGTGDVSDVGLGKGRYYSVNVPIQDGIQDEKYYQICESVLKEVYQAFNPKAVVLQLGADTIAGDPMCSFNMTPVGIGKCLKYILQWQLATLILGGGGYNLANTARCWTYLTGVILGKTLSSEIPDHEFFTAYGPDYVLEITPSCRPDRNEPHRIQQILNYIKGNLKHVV

Histone deacetylase 2 = Histone deacetylase 2 (Homo sapiens, UniProt Q92769); test: Inhibition of HDAC2 by fluorometric assay
Chain of Histone deacetylase 2 (Q92769 whole entry): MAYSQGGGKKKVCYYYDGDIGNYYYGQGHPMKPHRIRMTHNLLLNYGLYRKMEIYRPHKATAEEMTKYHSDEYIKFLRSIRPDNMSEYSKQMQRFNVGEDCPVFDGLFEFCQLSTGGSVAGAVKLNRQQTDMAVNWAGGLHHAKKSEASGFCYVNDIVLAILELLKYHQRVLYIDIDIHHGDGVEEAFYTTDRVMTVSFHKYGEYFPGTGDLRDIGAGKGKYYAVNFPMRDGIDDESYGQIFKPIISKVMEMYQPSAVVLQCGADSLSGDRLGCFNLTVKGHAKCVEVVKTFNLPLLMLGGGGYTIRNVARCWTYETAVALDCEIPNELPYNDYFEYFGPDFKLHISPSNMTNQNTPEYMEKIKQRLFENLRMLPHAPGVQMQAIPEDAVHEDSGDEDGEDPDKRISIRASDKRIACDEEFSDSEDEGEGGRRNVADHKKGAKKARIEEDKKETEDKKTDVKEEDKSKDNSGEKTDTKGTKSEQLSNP

Histone deacetylase 1 = Histone deacetylase 1 (Homo sapiens, UniProt Q13547); test: Inhibition of HDAC1 by fluorometric assay
Chain of Histone deacetylase 1 (Q13547 whole entry): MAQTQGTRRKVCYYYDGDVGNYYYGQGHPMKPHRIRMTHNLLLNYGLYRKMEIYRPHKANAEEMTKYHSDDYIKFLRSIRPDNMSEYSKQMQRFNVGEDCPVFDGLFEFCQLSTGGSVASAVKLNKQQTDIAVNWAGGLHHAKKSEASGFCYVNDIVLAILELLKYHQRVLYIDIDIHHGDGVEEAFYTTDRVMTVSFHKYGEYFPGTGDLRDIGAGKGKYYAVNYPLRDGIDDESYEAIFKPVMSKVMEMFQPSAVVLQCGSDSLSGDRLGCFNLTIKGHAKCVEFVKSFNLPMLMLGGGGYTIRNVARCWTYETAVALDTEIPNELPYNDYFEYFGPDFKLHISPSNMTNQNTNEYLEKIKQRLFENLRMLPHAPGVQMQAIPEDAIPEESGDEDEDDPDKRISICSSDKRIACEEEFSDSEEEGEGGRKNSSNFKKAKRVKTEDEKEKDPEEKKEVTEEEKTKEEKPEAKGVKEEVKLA

Histone deacetylase 4 = Histone deacetylase 4 (Homo sapiens, UniProt P56524); test: Inhibition of HDAC4 by fluorometric assay
Chain of Histone deacetylase 4 (P56524 whole entry): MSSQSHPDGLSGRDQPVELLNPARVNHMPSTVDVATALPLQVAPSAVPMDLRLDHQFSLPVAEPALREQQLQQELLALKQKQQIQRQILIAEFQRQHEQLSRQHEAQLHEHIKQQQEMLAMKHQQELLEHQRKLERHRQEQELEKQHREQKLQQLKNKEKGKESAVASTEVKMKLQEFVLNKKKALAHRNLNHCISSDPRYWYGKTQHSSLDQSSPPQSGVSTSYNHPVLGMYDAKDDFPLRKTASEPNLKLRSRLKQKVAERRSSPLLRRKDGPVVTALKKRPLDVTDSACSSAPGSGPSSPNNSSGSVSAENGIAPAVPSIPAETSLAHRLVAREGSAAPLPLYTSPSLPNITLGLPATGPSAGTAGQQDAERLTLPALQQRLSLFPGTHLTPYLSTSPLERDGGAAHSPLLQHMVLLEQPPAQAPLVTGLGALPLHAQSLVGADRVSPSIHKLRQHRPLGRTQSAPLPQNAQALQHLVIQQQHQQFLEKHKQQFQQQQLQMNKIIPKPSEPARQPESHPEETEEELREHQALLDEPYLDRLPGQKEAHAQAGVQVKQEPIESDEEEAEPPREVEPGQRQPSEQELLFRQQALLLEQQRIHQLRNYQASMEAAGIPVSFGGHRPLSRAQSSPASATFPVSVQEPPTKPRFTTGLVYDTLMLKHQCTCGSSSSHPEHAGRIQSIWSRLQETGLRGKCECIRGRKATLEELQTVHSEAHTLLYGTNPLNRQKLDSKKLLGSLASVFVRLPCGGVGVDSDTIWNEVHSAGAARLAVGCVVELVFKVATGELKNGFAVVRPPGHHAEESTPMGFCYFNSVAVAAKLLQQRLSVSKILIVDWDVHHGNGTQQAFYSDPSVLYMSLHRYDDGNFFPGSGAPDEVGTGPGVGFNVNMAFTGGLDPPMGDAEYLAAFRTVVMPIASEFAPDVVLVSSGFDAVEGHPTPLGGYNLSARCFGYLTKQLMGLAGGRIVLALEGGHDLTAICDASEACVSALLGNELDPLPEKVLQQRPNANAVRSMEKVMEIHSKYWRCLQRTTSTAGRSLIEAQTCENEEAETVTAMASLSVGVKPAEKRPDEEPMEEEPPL

[5] = biological target: T2, Protein deacetylase HDAC6 (Homo sapiens, UniProt Q9UBN7); test: Inhibition of HDAC6 by fluorometric assay
T2 sequence (Q9UBN7 whole entry): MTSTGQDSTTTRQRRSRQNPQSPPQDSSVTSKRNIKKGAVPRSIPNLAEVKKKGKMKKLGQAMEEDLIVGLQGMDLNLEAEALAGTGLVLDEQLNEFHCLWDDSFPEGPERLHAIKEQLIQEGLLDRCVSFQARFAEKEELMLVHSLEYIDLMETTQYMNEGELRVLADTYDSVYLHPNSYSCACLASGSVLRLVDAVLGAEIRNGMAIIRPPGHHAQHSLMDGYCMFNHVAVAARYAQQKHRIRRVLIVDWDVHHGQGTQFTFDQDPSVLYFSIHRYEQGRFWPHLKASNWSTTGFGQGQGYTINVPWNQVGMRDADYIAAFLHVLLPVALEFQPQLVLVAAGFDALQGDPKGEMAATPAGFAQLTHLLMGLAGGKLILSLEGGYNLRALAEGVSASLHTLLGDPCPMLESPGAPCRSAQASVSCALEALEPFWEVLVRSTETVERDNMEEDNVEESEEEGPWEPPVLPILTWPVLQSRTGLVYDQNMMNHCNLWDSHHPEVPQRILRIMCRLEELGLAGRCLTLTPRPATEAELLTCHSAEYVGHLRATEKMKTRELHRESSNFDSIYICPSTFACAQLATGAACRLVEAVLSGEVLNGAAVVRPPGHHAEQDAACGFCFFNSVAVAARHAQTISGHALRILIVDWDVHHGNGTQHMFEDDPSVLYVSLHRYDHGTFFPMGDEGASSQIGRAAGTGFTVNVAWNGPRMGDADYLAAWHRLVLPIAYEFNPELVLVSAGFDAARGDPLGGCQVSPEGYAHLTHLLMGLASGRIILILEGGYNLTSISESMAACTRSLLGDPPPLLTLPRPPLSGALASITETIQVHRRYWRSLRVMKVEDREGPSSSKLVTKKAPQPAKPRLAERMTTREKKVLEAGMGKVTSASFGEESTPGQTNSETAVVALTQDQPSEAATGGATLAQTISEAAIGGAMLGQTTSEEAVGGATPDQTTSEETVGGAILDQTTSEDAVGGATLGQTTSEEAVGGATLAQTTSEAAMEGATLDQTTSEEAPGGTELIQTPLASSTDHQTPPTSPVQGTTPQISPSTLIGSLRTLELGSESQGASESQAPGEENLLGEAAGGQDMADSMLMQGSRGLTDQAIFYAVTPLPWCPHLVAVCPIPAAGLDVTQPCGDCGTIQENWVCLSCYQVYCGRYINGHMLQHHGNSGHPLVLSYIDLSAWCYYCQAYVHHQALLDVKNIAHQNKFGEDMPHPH

Histone deacetylase = test: Inhibition of HDAC in human HeLa cells nuclear extracts by fluorometric assay; format: cell-based

Row | SMILES | GI50 (Jurkat) | inhibition [4] | IC50 (Histone deacetylase 8) | IC50 (Histone deacetylase 2) | IC50 (Histone deacetylase 1) | IC50 (Histone deacetylase 4) | IC50 [5] | IC50 (Histone deacetylase) | GI50 at 72 h [1] | GI50 (HH) | GI50 [2] | GI50 (NB1) | GI50 (MT4) | GI50 (MT2) | GI50 at 72 h [3]
1 | COc1ccc(Cn2ccc3ccc(C(=O)NO)cc32)cc1 | 11 µM |  |  |  |  |  |  |  | 97 µM | > 100 µM | 3.9 µM | 14 µM | 25 µM | 15 µM | > 100 µM
2 | O=C(NO)c1cccc(-c2cn(CSc3ccccc3)nn2)c1 | 7.6 µM | inactive |  |  |  |  |  |  | > 100 µM | 23 µM | 6.4 µM | 12 µM | 15 µM | 11 µM | > 100 µM
3 | O=C(NO)c1cccc(-c2cn(CCc3ccsc3)nn2)c1 |  | inactive | 0.1 µM | > 100 µM | > 100 µM | > 100 µM | 1.1 µM | 44 µM |  |  |  |  |  |  | 

Continued, in another order:

Row | GI50 (Jurkat) | inhibition [4] | IC50 (Histone deacetylase 8) | IC50 (Histone deacetylase 2) | IC50 (Histone deacetylase 1) | IC50 (Histone deacetylase 4) | IC50 [5] | IC50 (Histone deacetylase) | SMILES | GI50 at 72 h [1] | GI50 (HH) | GI50 [2] | GI50 (NB1) | GI50 (MT4) | GI50 (MT2) | GI50 at 72 h [3]
4 |  | inactive | 0.35 µM | 65 µM | 41 µM | 30 µM | 7.9 µM | 37 µM | O=C(NO)c1cccc(-c2cn(Cc3ccccc3)nn2)c1 |  |  |  |  |  |  | 
5 | 11 µM | inactive | 0.18 µM | 76 µM | > 100 µM | > 100 µM | 3.2 µM | 23 µM | O=C(NO)c1cccc(-c2cn(CCc3ccccc3)nn2)c1 | > 100 µM | 79 µM | 27 µM | 39 µM | 30 µM | 19 µM | > 100 µM
